EP2 modulator: EP2 receptor modulators, cAMP readout, primary screen, cell-based, HTRF cAMP, PGE2 stimulation; Prostaglandin E2 receptor EP2 subtype (Homo sapiens), P43116; AID 940, 2007; induction, % at 25 µM; 260,000 compounds, 0.83% hits; EP2-expressing cells, cAMP HTRF FRET, PGE2 co-stimulation;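 active = compounds whose cAMP rise, as percent of the full-agonist control response, exceeds 60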;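 note: rat C6 glioma line stably carrying human EP2 under a CMV promoter; the protocol text gives 20 µM as final concentration; 100% = response of wells given 1 µM PGE2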
Target sequence (P43116 whole entry, looked up): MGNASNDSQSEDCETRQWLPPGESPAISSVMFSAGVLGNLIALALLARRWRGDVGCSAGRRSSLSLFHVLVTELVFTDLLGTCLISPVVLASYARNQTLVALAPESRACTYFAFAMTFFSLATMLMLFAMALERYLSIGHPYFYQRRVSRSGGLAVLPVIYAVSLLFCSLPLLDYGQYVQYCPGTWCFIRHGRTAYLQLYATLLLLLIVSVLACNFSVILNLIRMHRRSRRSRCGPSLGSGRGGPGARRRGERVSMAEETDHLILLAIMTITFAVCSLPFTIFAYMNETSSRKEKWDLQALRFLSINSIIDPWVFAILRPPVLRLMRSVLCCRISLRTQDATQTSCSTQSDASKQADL
Granule exo inh: LAMP-1 surface exposure blockers, TALL-104 cells – cell-based, flow cytometry, MLPCN library, primary screen; TALL-104 LAMP-1 surface exposure; cells stimulated with thapsigargin and PMA; inhibition, % at 10 µM; 360,000 compounds, 0.66% hits;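 active = inhibition above about 55%, limit read from the data; inconclusive = no clear call, values can overlap the other calls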
EP2 antag: human EP2 receptor antagonists, primary screen, TR-FRET cAMP, C6 glioma cells. inhibition, % at 25 µM. C6 glioma cells expressing human EP2; cells stimulated with saturating PGE2. 260,000 compounds, 0.52% hits. AID 1422, 2008. Prostaglandin E2 receptor EP2 subtype (Homo sapiens), P43116;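 active = percent inhibition above 40 after rounding to a whole number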;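 note: rat C6 glioma host cells with rolipram phosphodiesterase inhibitor present; the protocol text gives 20 µM as final concentration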
MC4R ag barr: MC4R agonists recruiting beta-arrestin, primary screen, cell-based, luminescence, agonist arm of biased-ligand search; U2OS MC4R beta-arrestin complementation; percent of melanotan II response, DMSO zero; activation, % at 8.9 µM; 360,000 compounds, 0.98% hits;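 active = activation above a per-plate cutoff, the mean activation of sample wells on that plate plus 3 SD, cut at about 8% in these data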
Target sequence (P32245 whole entry, looked up): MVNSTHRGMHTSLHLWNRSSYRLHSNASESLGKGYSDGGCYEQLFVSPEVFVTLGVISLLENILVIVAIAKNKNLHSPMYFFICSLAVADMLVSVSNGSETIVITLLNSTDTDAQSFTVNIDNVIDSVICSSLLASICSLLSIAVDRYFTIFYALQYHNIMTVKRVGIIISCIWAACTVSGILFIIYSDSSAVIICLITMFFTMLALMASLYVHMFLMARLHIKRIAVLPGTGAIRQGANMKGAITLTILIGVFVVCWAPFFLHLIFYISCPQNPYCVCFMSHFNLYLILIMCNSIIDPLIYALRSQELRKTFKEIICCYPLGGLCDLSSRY
T cell modulator: modulators of CD8 T cell-vesicle binding, primary screen, mouse 2C CD8+ T cells, flow cytometry; 2C CD8+ T cell-vesicle binding; hits give low values; response (vesicle binding), % at 7 µM; 330,000 compounds, 0.068% hits; AID 2052, 2009;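 active = response, share of CD8 T cells binding vesicles, and their 90th percentile fluorescence all below set limits, cut at about 80% in these data, passing the limit was not always enough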;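 note: values below 100% mean blocked vesicle binding to the CD8+ T cells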
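Assay system – 2C mouse CD8+ T cells · Also added – QL9-loaded Drosophila micro-vesicles · Timing – Cell–vesicle co-incubation 1.5 h at 37 °C, staining 20 min on ice · Signal – flow cytometry of vesicle-bound cells · Measure – percent CD8+ FL2 mean versus row control · Controls – Peptide-free naked vesicles (low) and QL9 vesicles with 0.7% DMSO vehicle (high)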
MC4R antag cAMP: MC4R antagonists of cAMP signaling, primary screen, cell-based, TR-FRET, antagonist arm of biased-ligand search | AID 540295, 2011 | MC4R-expressing cells, MTII-stimulated cAMP, LANCE TR-FRET | 360,000 compounds, 0.48% hits | inhibition, % at 6.5 µM;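 active = inhibition above its plate's cutoff, the mean of tested wells on that plate plus 3 SD, cut at about 29% in these data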;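 note: 0% = Melanotan II alone and 100% = Melanotan II plus saturating MCL0020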
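System – human MC4R-expressing U2OS cells · Also added – Melanotan II · Dosing – one concentration, 6.5 µM nominal · Timing – 30-min compound, 1-h challenge, 1-h detection, room temperature · Measured by – Eu-cAMP/anti-cAMP TR-FRET, emission 671 nm · Replicates – singlicate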
* hit, by the source's call; i = inactive; ? = inconclusive; nt = no result shown; ! = not confirmed by another sample. In the library only some 2.6% were active in any assay of this set; here they are far more common.

SMILES	EP2 modulator	Granule exo inh	EP2 antag	MC4R ag barr	T cell modulator	MC4R antag cAMP
COc1cccc(CC2(CO)CCCN(Cc3ccccc3-c3ccco3)C2)c1 (configuration not stated)	62.9*	-5.1	1.5	2.2	413.5	3.1
O=C(Nc1ccc(F)cc1Cl)c1ccc2c(=O)n3c(nc2c1)CCC3	nt	4.3	nt	0.4	237.9	-6.4
O=C(N(c1ccccn1)c1ccccn1)C12CC3CC(CC(Cl)(C3)C1)C2	-23.1	-3.1	5.8	0.1	262.9	0.9
Cc1ccccc1OCC(O)Cn1c(=N)n(Cc2ccccc2)c2ccccc21 (configuration not stated)	-10.9	26.1	7.8	9.1*	107.0	-0.6
O=C(NC1CCCc2ccccc21)C1CCCO1 (configuration not stated)	9.9	-0.2	8.4	-1.5	408.7	7.0
CC(C)Cn1[nH]c2c3c(ccc2c1=O)C(=O)c1ccccc1C3=O	-13.8	2.0	17.4	1.3	340.7	2.2
O=C(O)c1ccc2c(c1C(=O)O)C(=O)OC2(c1ccc(O)cc1)c1ccc(O)cc1	19.9	nt	43.7*	nt	nt	nt
Cc1cc(NC(=O)CCS(=O)(=O)c2nc(-c3ccccc3)cc(C(F)(F)F)n2)no1	12.3	48.8	13.5	-4.1	146.1	24.6
Cc1ccc2nc(NC(=O)CCn3cccc3)sc2c1	-5.0	5.9	8.5	0.4	296.0	6.0
Nc1nc(/C=C/c2c[nH]c3ccccc23)nc(-c2ccccc2O)n1	-117.1	nt	91.4*	nt	nt	nt
Cc1ccc(-n2sc3ccccc3c2=O)cc1S(=O)(=O)N1CCCCC1	-14.1	-4.4	7.0	-4.3	400.0	53.3*
O=C(CN1CCOCC1)Nc1sc2c(c1C(=O)c1cccc(F)c1)CCC2	68.3*	nt	10.4	nt	nt	nt
O=[N+]([O-])c1ncccc1OCc1ccc(-c2ccccc2)cc1	nt	86.0*	nt	1.5	310.1	4.3
N#Cc1cccc(S(=O)(=O)NNC(=O)C23CC4CC(CC(C4)C2)C3)c1	nt	-0.7	nt	-2.1	58.3*	6.3
Cc1cc(C)c2c(N)c(C(=O)Nc3ccccc3Cl)sc2n1	nt	-5.3	nt	8.4*	56.8	4.0
COc1ccc(/C=C/C(=O)C2(O)CCCCC2)cc1	-26.2	-10.6	11.9	-3.6	248.5	-7.5
CC(C)CC1Nc2ncnc(N3CCOCC3)c2N(Cc2ccccc2)C1=O (configuration not stated)	nt	0.4	nt	0.2	486.2	6.7
Cc1cccc(NC(=O)CSc2cc(C(=O)c3nccn3C)c3ccccc3n2)c1	-18.5	-1.9	5.7	-1.3	275.1	3.6
Cc1cc(C)c2c(=O)n(CC(=O)Nc3ccc(Cl)cc3)sc2n1	-78.9	40.4	98.2*	1.0	107.3	4.3
FC(F)(F)c1ccc(/C=N/NC(=S)NC2CCCCC2)cc1	25.5	0.7	4.1	-0.4	238.3	-0.8
CC(=O)C1=C(c2cccc([N+](=O)[O-])c2)N(C(C)=O)n2c(C)nnc2S1	-48.1	55.5*	9.8	-4.6	142.8	7.5
Cc1cc(OCCn2cc(/C(N)=N/O)c3ccccc32)ccc1Cl	-44.4	6.3	5.7	8.8*	198.8	-4.0
Ic1ccc2c(c1)N(c1ccccc1)c1cc(Nc3ccc4nc5ccc(I)cc5[n+](-c5ccccc5)c4c3)ccc1N2	-0.5	nt	44.4*	nt	nt	nt
COc1cccc(-c2nc(-c3ccc(NC(=O)Cc4ccccc4OC)cc3)no2)c1	-1.1	3.6	17.2	1.9	nt	-5.5
Cc1cc(Cl)nc2ccc(Cc3ccc4nc(Cl)cc(C)c4c3)cc12	-12.7	-16.9	41.6*!	-0.4	89.3	-10.9
SMILES	EP2 modulator	Granule exo inh	EP2 antag	MC4R ag barr	T cell modulator	MC4R antag cAMP
CC(=O)Nc1cc(-c2cccc(C(=O)NCCN(C)C)c2)cn2c(-c3ccc(F)c(Cl)c3)cnc12	nt	12.9	nt	7.5	nt	-4.3
COc1ccc(/C=N/N2CCN(c3ccccc3OC)CC2)cc1Br	nt	0.8	nt	-2.4	469.9	6.3
COCCNC(=O)c1ccccc1NC(=O)c1ccccc1N(C)S(=O)(=O)c1ccccc1	-3.4	14.8	10.6	-0.9	557.7	-5.5
C[C@H]1CC(C)(C)C[C@@](OCCN2CCCCC2)(c2ccccc2)C1	6.8	nt	53.4*	nt	nt	nt
COc1ccc2c(n1)Sc1nc3ccccc3nc1N2	-30.6	61.6*	16.8	7.8	169.4	9.3
Cc1ccccc1CN1C2=NCCN2C(=O)C2=C1CCN(Cc1ccccc1)C2	15.2	nt	48.5*	nt	nt	nt
CCNC(=S)N1CCN(c2nc(-c3ccc(F)cc3)cs2)CC1	13.3	0.0	11.3	-0.2	278.7	5.7
NC1=N[C@@H](c2ccc(Cl)cc2)N(c2ccc(S(N)(=O)=O)cc2)C(N)=N1	-0.3	nt	46.9*	nt	nt	nt
O=C(Nc1cccc(C(=O)N2CCCCC2)c1)C1CCC1	nt	2.8	nt	0.6	nt	8.6
O=C(NCCN1CCN(S(=O)(=O)c2ccccc2)CC1)C(=O)Nc1ccc(F)cc1	nt	-4.1	nt	-0.7	144.8	5.6
CCOc1ccccc1N(C(=O)c1snc(C(N)=O)c1N)C(C(=O)NC1CCCC1)c1cccs1 (configuration not stated)	nt	74.4*	nt	-1.5	231.4	10.9
COc1ccc(C(=O)OCC#CCSc2nnc(-c3cccc4ccccc34)o2)cc1	nt	-13.9	nt	-1.7	177.3	14.9
Cc1ccccc1OCc1nc(-c2ccc(NC(=O)c3ccc4c(c3)OCO4)cc2)no1	4.1	-0.7	13.0	22.2*	282.2	1.4
CCOc1ccc(/C=C/C(=O)Nc2ccccc2C(F)(F)F)cc1	-25.6	-5.1	6.9	8.8*	323.1	7.1
O=C(OCc1ccc2c(c1)OCO2)c1ccc(S(=O)(=O)N2CCCC2)cc1	0.3	-2.6	20.0	-0.9	362.3	1.4
CC(C)(C)N=C1C([N+](=O)[O-])=CC=C2C1=NC1(CCCCC1)N2O	16.1	-3.4	13.8	1.2	322.0	-0.5
CCOc1ccc2[nH]c(=O)c(CN(Cc3ccccc3)C(CC)c3nnnn3C3CCCC3)cc2c1 (configuration not stated)	62.0*	nt	20.2	nt	nt	nt
C[C@H]1Cn2cnc(C(=O)NCC(=O)OC(C)(C)C)c2C(=O)N1	nt	-4.2	nt	0.6	nt	3.9
COC(=O)CCCCCN1C(=O)/C(=C\c2ccncc2)SC1=S	-40.2	25.3	50.7*	2.6	286.0	14.3
CC1CC(C)CN(CC(O)COc2ccc3c(c2)CCC3)C1 (configuration not stated)	-38.2	-5.9	1.4	-1.4	133.5	0.4
C=CCNC(=O)c1c(NC(=O)c2ccc(OC)c(OC)c2)sc2c1CCCC2	66.3*	nt	7.3	nt	nt	nt
COc1ccc(Cl)cc1NC(=O)CSc1nnc(C)c(=O)[nH]1	13.0	nt	14.6	nt	nt	nt
COc1ccc2c(c1)cc(C)c1nnc(SCc3cc(=O)[nH]c4ccccc34)n12	-0.8	nt	17.2	nt	nt	nt

Screening data: PubChem BioAssay, several laboratories
